{"source": "the EternaBench riboswitch data", "test_system": "MS2 coat protein", "assay": "apparent Kd, MS2 coat protein; higher = weaker binding; RNA-MaP array; FMN 200 µM where present", "in_short": "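The apparent Kd is the median of filtered binding-curve fits, one per cluster, to green signal normalised to red-channel RNA signal and control-cluster median Fmax. The clusters were on Illumina sequencing chips, and stalled E. coli RNA polymerase had transcribed the designs on them. Titration used SNAP-549-labelled MS2 coat protein from 0.7 or 1.5 nM, doubling to 3 µM, without and then with constant ligand, in 100 mM Tris-HCl pH 7.5, 80 mM KCl, 4 mM MgCl2, BSA, DTT, yeast tRNA and Tween-20.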", "key": {"[1]": {"details": "designed as: OFF switch for flavin mononucleotide, no ligand"}, "[2]": {"details": "ligand present: flavin mononucleotide, designed as: OFF switch for flavin mononucleotide"}, "[3]": {"details": "designed as: ON switch for flavin mononucleotide, no ligand"}, "[4]": {"details": "ligand present: flavin mononucleotide, designed as: ON switch for flavin mononucleotide"}}, "data": [{"sequence": "AACCAGUUGGUAGGAUAUGGUACAGUACCCGUACCAGAAGGACCAACAUGAGGAUCACCCAUGUUGGAAAGUCAACAUUAAUGA", "values": [{"measurement": "apparent Kd", "setting": "[1]", "result": 6.51, "unit": "nM"}, {"measurement": "apparent Kd", "setting": "[2]", "result": 14, "unit": "nM"}]}, {"sequence": "CCUUUGAAGAUCCUGGUUUUCGACAUGAGGAUCACCCAUGUGCAGGAUAUCGUGCCGGUGCUGUGCGAGAAGGGCAGUCUCAGC", "values": [{"measurement": "apparent Kd", "setting": "[1]", "result": 15.1, "unit": "nM"}, {"measurement": "apparent Kd", "setting": "[2]", "result": 17.9, "unit": "nM"}]}, {"sequence": "AACAUGGUACAGAAGGGCUAUUUAUUUAAUUAUUAUUUAGAACAGCAUAGCAGGAUAUGUUUAACAUGAGGAUCACCCAUGUAC", "values": [{"measurement": "apparent Kd", "setting": "[3]", "result": 71.3, "unit": "nM"}, {"measurement": "apparent Kd", "setting": "[4]", "result": 14.7, "unit": "nM"}]}, {"sequence": "GUGUGCUGAGGAUAUACAGAGGAAGAUAAUACAAUAUAAGUACAUGAGGAUCACCCAUGUAGAAGGCAGAGUGU", "values": [{"measurement": "apparent Kd", "setting": "[1]", "result": 28.2, "unit": "nM"}, {"measurement": "apparent Kd", "setting": "[2]", "result": 26.4, "unit": "nM"}]}, {"sequence": "AGCUGUGGCCGAGGAUAUCUAAUAAUCUCAACCGAAAUAUAAUCGGACAUGAGGAUCACCCAUGUAGAGAAGGCGGUCUCAGCA", "values": [{"measurement": "apparent Kd", "setting": "[1]", "result": 36.2, "unit": "nM"}, {"measurement": "apparent Kd", "setting": "[2]", "result": 92.8, "unit": "nM"}]}, {"sequence": "UGUCGGAGCAGAGGAUAUUACAUGAGGAUCACCCAUGUAUGAACCAAUAGCUGGAAACAGCAAUGUAAGAAGGCUGCUCCGAUA", "values": [{"measurement": "apparent Kd", "setting": "[1]", "result": 11.8, "unit": "nM"}, {"measurement": "apparent Kd", "setting": "[2]", "result": 166, "unit": "nM"}]}, {"sequence": "UUACUCAUGUAAGGAUAUGCAGCCGUUUCGGCUGCAGAAGGUACUAUACUACAUGAGGAUCACCCAUGUCUAUAAAAUAAAGAC", "values": [{"measurement": "apparent Kd", "setting": "[3]", "result": 123, "unit": "nM"}, {"measurement": "apparent Kd", "setting": "[4]", "result": 44.4, "unit": "nM"}]}, {"sequence": "GGUUCGGGAGGAUAUGUGUUUUUGGACAUGAGGAUCACCCAUGUUUUCAUGUUUUUUCCCACAGAAGGUUUGGGCC", "values": [{"measurement": "apparent Kd", "setting": "[1]", "result": 18.6, "unit": "nM"}, {"measurement": "apparent Kd", "setting": "[2]", "result": 22.9, "unit": "nM"}]}, {"sequence": "AAGCUCGUGUGAGGAUAUGCCGCCGUUUCGGCUGCAGAAGGUGCUACGUUACAUGAGGAUCACCCAUGUCUCUGUUGUUUCGUA", "values": [{"measurement": "apparent Kd", "setting": "[3]", "result": 42.6, "unit": "nM"}, {"measurement": "apparent Kd", "setting": "[4]", "result": 49.7, "unit": "nM"}]}, {"sequence": "GUAGAGUAAGGAUAUGGAGAAUAGGAUAGAAUGGUUAGAAUCUAGAAGGUACAUGAGGAUCACCCAUGUAAUGU", "values": [{"measurement": "apparent Kd", "setting": "[1]", "result": 21.7, "unit": "nM"}, {"measurement": "apparent Kd", "setting": "[2]", "result": 20.8, "unit": "nM"}]}, {"sequence": "UUAUUUUUACAGAAGGUUUAAUAAUAUAUAUGAGAAGGAUAUGUAACAUGAGGAUCACCCAUGUUUCAUCUAUAUGAGGAUCAU", "values": [{"measurement": "apparent Kd", "setting": "[1]", "result": 6.69, "unit": "nM"}, {"measurement": "apparent Kd", "setting": "[2]", "result": 6.32, "unit": "nM"}]}, {"sequence": "CGGGAGAGAGGAUAUGGUGGACAUCACAUGAGGAUCACCCAUGUCUCGAGUGCUCCGUCACCAGAAGGCUCCGUUU", "values": [{"measurement": "apparent Kd", "setting": "[1]", "result": 109, "unit": "nM"}, {"measurement": "apparent Kd", "setting": "[2]", "result": 78.7, "unit": "nM"}]}, {"sequence": "CGAUGUUAUGCAGGAUAUCUCUCUUGUUAGAGGAGAGAAGGGCAUAGGGAGACAUACGCCUUAUUACAUGAGGAUCACCCAUGU", "values": [{"measurement": "apparent Kd", "setting": "[1]", "result": 9.38, "unit": "nM"}, {"measurement": "apparent Kd", "setting": "[2]", "result": 8.24, "unit": "nM"}]}, {"sequence": "GGAAAACAUGAGGAUCACCCAUGUGAGGAUAUCGAUGUCCAAAAAGAAGUGCGGGACUCGAGAAGGCACUUGGA", "values": [{"measurement": "apparent Kd", "setting": "[1]", "result": 52.7, "unit": "nM"}, {"measurement": "apparent Kd", "setting": "[2]", "result": 37.5, "unit": "nM"}]}, {"sequence": "ACGAGACUCGUGAGGAUAUCGUGUUGUAAGCAGAUCGAGAAGGCACAUGAGGAUCACCCAUGUUUACUGCCACA", "values": [{"measurement": "apparent Kd", "setting": "[1]", "result": 17, "unit": "nM"}, {"measurement": "apparent Kd", "setting": "[2]", "result": 21.9, "unit": "nM"}]}, {"sequence": "UAAAUUUUAUGAUAUUAUGACAUUAGAAGGCUGUACAUGUUGAUACAUGAGGAUCACCCAUGUAUAGAGGAUAUAGACAAUUUU", "values": [{"measurement": "apparent Kd", "setting": "[1]", "result": 31, "unit": "nM"}, {"measurement": "apparent Kd", "setting": "[2]", "result": 65.1, "unit": "nM"}]}, {"sequence": "CGUUUAUUUAUGGGUUUAGAUUAUGAGGAUAUCAUUUUUUUAUACAUGAGGAUCACCCAUGUUACUGAGAAGGCAUAAUUAACG", "values": [{"measurement": "apparent Kd", "setting": "[3]", "result": 16.4, "unit": "nM"}, {"measurement": "apparent Kd", "setting": "[4]", "result": 7.09, "unit": "nM"}]}, {"sequence": "CUCUUGUGAGGAUAUGCUGCUCGUCACGAAAGUGAUGAGUAGCAGAAGGCACAUGAGGAUCACCCAUGUAAAUA", "values": [{"measurement": "apparent Kd", "setting": "[1]", "result": 93.7, "unit": "nM"}, {"measurement": "apparent Kd", "setting": "[2]", "result": 21.7, "unit": "nM"}]}, {"sequence": "AAGGUGCAGGUACAGGAUAUGUUGCUCGUAACAUGAGGAUCACCCAUGUACCUAUGAGAUUAAAUGCAGAAGGGUGCACACCAAA", "values": [{"measurement": "apparent Kd", "setting": "[3]", "result": 792, "unit": "nM"}, {"measurement": "apparent Kd", "setting": "[4]", "result": 87.5, "unit": "nM"}]}, {"sequence": "UUUAUGUCAGGAUAUUCGGAUAGGAAAACGAAAACCUAUCCGAAGAAGGGACAUGAGGAUCACCCAUGUAAAAA", "values": [{"measurement": "apparent Kd", "setting": "[1]", "result": 217, "unit": "nM"}, {"measurement": "apparent Kd", "setting": "[2]", "result": 151, "unit": "nM"}]}, {"sequence": "GGACGUCAGAUUAACAUGAGGAUCACCCAUGUCUUUUGACAUGAGGAUAUGCAACCUAAUUGGUUGCAGAAGGCAUGGACGUCC", "values": [{"measurement": "apparent Kd", "setting": "[3]", "result": 917, "unit": "nM"}, {"measurement": "apparent Kd", "setting": "[4]", "result": 85.2, "unit": "nM"}]}, {"sequence": "GGUGCGUUUGUGAGGAUAUGCUGGUCCUUGGAUCAGCAGAAGGCACAUGAGGAUCACCCAUGUGGUGUCGUUCC", "values": [{"measurement": "apparent Kd", "setting": "[1]", "result": 181, "unit": "nM"}, {"measurement": "apparent Kd", "setting": "[2]", "result": 143, "unit": "nM"}]}, {"sequence": "AAAGCAUACCGAGGAUAUUCAUAUAAUAAAUAAACAUGAGGAUCACCCAUGUGGCGAAAGCCUAGGGAGAAGGCGGAAUGCUAA", "values": [{"measurement": "apparent Kd", "setting": "[3]", "result": 197, "unit": "nM"}, {"measurement": "apparent Kd", "setting": "[4]", "result": 24.6, "unit": "nM"}]}, {"sequence": "GUAUGAGCGAUAGGAUAUACUGAGAUUGAAUGGGUAGAAGGAUUUCUUGUGGGAAAGACAUGAGGAUCACCCAUGUCGCGGACC", "values": [{"measurement": "apparent Kd", "setting": "[3]", "result": 299, "unit": "nM"}, {"measurement": "apparent Kd", "setting": "[4]", "result": 176, "unit": "nM"}]}, {"sequence": "UCCUUCUGUUGAGGAUAUGUAAGACAGCGGCUGCUAUUACGGCACGCUGAUACAGAAGGCAACAUGAGGAUCACCCAUGUUCAA", "values": [{"measurement": "apparent Kd", "setting": "[1]", "result": 24.1, "unit": "nM"}, {"measurement": "apparent Kd", "setting": "[2]", "result": 189, "unit": "nM"}]}, {"sequence": "UGAUCUAUGUAGAAGGCCCAUAUCUAUAUUUAGGGAGGAUAUACAUGAGGAUCACCCAUGUAUAGAGCUAGUGGACUGGUCAGC", "values": [{"measurement": "apparent Kd", "setting": "[1]", "result": 48, "unit": "nM"}, {"measurement": "apparent Kd", "setting": "[2]", "result": 69.4, "unit": "nM"}]}, {"sequence": "GAGUGGCAAGGAUAUACAGUGGAGAGGAUGGCAAGAGGUGGACAUGAGGAUCACCCAUGUAGAAGGUGCAGAGA", "values": [{"measurement": "apparent Kd", "setting": "[1]", "result": 154, "unit": "nM"}, {"measurement": "apparent Kd", "setting": "[2]", "result": 235, "unit": "nM"}]}]}
